# Screens (PubChem)
# SUMO HTRF inh: blocks human SUMOylation mediated by UBC9. 0.36% of 290,000 active. HTRF SUMOylation assay, SAE1/SAE2 + UBC9, in vitro. P63279. AID 2006. inhibition, % at 35 µM; in the data active means inhibition above about 50%, passing the limit was not always enough; inconclusive means no clear call, values can overlap the other calls
# Target sequence (P63279 whole entry, looked up): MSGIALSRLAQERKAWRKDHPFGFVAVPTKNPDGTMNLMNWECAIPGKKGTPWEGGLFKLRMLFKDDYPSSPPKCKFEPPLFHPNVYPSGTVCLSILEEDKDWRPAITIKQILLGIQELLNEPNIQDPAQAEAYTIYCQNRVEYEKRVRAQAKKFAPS
# GSTO1 inh: counter-screen for RBBP9 inhibitors: inhibitors of human GSTO1. P78417. recombinant GSTO1, activity-based probe fluorescence polarization. inhibition, % at 5.96 µM. 1.1% of 300,000 active. AID 1974;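 active means inhibition above the campaign mean inhibition plus 3 SD, cut at about 35% in these data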;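 further: 0% = GSTO1-1 with DMSO and 100% = wells lacking GSTO1-1 enzyme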
# Target sequence (P78417 whole entry, looked up): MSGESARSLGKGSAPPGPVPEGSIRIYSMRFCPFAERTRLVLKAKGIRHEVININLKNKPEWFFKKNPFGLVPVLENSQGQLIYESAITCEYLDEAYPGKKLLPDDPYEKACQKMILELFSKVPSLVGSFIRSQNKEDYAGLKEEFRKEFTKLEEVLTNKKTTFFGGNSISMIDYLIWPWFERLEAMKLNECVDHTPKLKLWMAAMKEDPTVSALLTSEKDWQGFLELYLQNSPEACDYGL
# Apaf-1 inh: inhibitors of human Apaf-1 apoptosome. O14727. reconstituted apoptosome caspase-3 activity, DEVD-Rh110 fluorescence. inhibition, % at 20 µM. 0.71% of 330,000 active; active means inhibition of at least 40% at 20 µM;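 further: plate controls were DMSO wells for no effect and DEVD-CHO caspase inhibitor wells for full effect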
#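 Material: reconstituted apoptosome with Apaf-1, cytochrome c, caspase-9, procaspase-3, dATP; medium: pH 7.5 Hepes buffer with CHAPS, BSA, DTT; also added: cytochrome c and DEVD-Rh110 substrate; timing: 30 min plus 50 min, RT; signal: Rh110 fluorescence intensity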
# Rin1-Abl PPI inh: human Rin1-Abl interaction inhibition; inhibition, % at 7.35 µM; 0.4% of 360,000 active; TR-FRET Rin1/Abl binding, biochemical; P00519+Q13671; in the data active means inhibition above about 5%, passing the limit was not always enough
# PAD4 inh: blocks human protein arginine deiminase 4. Q9UM07. recombinant PAD4, RCA probe fluorescence polarization. inhibition, % at 6.36 µM. 0.41% of 330,000 active;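 active means percent inhibition above a cutoff equal to the mean of all tested compounds plus 3 SD, cut at about 15% in these data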;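 further: 0% = PAD4 with RCA probe and DMSO and 100% = probe without PAD4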
# UBC13 polyUb: inhibitors of human UBC13 polyubiquitin chain formation; 0.47% of 330,000 active; TR-FRET; P61088; inhibition, % at 20 µM; in the data active means inhibition above about 45%, passing the limit was not always enough; inconclusive means no clear call, values can overlap the other calls
# Target sequence (P61088 whole entry, looked up): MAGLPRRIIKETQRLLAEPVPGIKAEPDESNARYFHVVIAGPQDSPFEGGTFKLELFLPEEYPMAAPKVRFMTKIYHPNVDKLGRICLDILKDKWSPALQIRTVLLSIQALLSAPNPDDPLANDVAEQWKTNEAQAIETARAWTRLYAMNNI
# Rin1-Abl confirm: Rin1-Abl interaction inhibition confirmation. shares compounds with Rin1-Abl PPI inh. TR-FRET Rin1-Abl binding, purified proteins. inhibition, % at 7.35 µM. 49% of 1,300 active. AID 602124
# GFP quench: GFP fluorescence interference artifact. shares compounds with Rin1-Abl PPI inh. inhibitors/quenchers counterscreen. inhibition, % at 6.75 µM. 8.5% of 1,300 active;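 further: ABL1-eGFP fusion protein alone without its partner RIN1-SBP; 0% = protein with vehicle and 100% = wells lacking protein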
# GFP quench dose: GFP fluorescence interference dose response; shares compounds with Rin1-Abl PPI inh; GFP fluorescence interference/quenching counterscreen; 230 tested, under 10 active; IC50, µM; call rule not given here;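 further: ABL1-eGFP fusion protein alone without its RIN1 binding partner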
# * = called active by the depositor; u = inconclusive; x = no result shown. Most compounds without a hit are left out; they make up all but 2.2% or so of the library. Unless noted, no stated cut-off is given here; in the data, active means inhibition above about 6.5%; inactive means the rest.
SMILES,SUMO HTRF inh,GSTO1 inh,Apaf-1 inh,Rin1-Abl PPI inh,PAD4 inh,UBC13 polyUb,Rin1-Abl confirm,GFP quench,others
OCC1(CCOc2ccccc2)CCN(Cc2ccncc2)CC1,0,-4,8,12*,4,1,12*,-2,
O=C(CCS(=O)(=O)Cc1ccccc1F)NCCc1ccc(Cl)cc1,-4,5,3,-1,-2,0,x,x,
O=C1Nc2cccnc2N(C(=O)CCl)c2ccccc21,4,26,7,43*,1,-5,-1,0,
O=C(Nc1cccc2nsnc12)C1CC(=O)N(c2ccccc2)C1 (configuration not stated),36,1,3,10*,-1,-6,-5,-1,
O=C(N/N=C/c1cn(Cc2cccc(F)c2)c2ccccc12)c1cc(O)cc(O)c1,66*,x,1,14*,x,26,8.7*,10*,
Cc1ccc(S(=O)(=O)N2CCOCC2)cc1C(=O)OCC(=O)Nc1ccc2[nH]c(=O)[nH]c2c1,x,-11,-18,1,-1,4,x,x,
Cc1ccccc1C(=O)N1CCC(C(=O)Nc2ccc(S(=O)(=O)N3CCOCC3)cc2)CC1,x,x,-4,-2,0,5,x,x,
O=c1c(CO)cc(CO)cc(CO)c1O,-13,13,-17,31*,4,9,30*,13*,
O=c1c(OC2OC(CO)C(O)C(O)C2O)c(-c2ccc(O)c(O)c2)oc2cc(O)cc(O)c12 (configuration not stated),22,26,9,16*,2,2,15*,4,
CC1(C)C(=O)OC(c2cccn2-c2ccc([N+](=O)[O-])cc2)C2(CCCCC2)C1=O (configuration not stated),4,6,10,-2,-4,2,x,x,
COC(=O)c1ccc(CSc2nnc(-c3ccccc3)n2C)o1,-8,8,8,23*,-2,-13,32*,0,GFP quench dose=>68
CCOc1ccc(CCNC(=O)CN2C(=O)c3cccnc3Oc3ccc(C)cc32)cc1OCC,-6,5,-3,36*,0,6,41*,0,GFP quench dose=>67
COCCc1ncc(CN2CCC(C(=O)Nc3cccc(-c4cscn4)c3)CC2)cn1,0,-4,-7,13*,0,-13,7.2*,-1,
COc1ccc(Nc2nc(N)nc(CSc3nc(C)cc(C)n3)n2)cc1,5,-3,-6,0,-2,4,x,x,
COc1ccc(S(=O)(=O)Nc2ccc(N(C)C(C)=O)cc2)cc1,13,-3,10,2,5,1,x,x,
CCOc1ccc(NC(=O)CN(C)C(=O)c2ccc3[nH]c4c(c3c2)CC(C)CC4)cc1OCC (configuration not stated),x,2,18,-1,2,6,x,x,
COc1ccc(C)cc1S(=O)(=O)n1nc(C)cc1C,4,-1,0,8.4*,1,4,-3,2,
Cn1c(=O)c2c(nc(-n3ccnc3)n2Cc2ccccc2)n(C)c1=O,3,-6,4,15*,-2,2,13*,1,
Cc1ccc(NS(=O)(=O)c2cccc(C(=O)NNC(=O)c3ccco3)c2)c(C)c1,x,14,10,4,-4,1,x,x,
Cc1ccc(-n2c(=O)c3sccc3n(CC(=O)N3CCCC3)c2=O)cc1,12,-8,-1,5.8*,-6,-6,-3,0,
CC(C)c1onc(C(=O)N2CCOCC2)c1[N+](=O)[O-],13,11,-4,4,-3,6,x,x,
CN=c1scc(-c2cccs2)n1/N=C/c1ccccc1O,-11,3,16,2,-2,11,x,x,
C=CC[C@H]1C(C(=O)OCC)=CC[C@@H](c2ccccc2)N1S(=O)(=O)c1ccc(C)cc1,x,x,x,4,x,x,x,x,
NC(=O)c1cccc(-c2ccnc3c2CC(C(=O)Nc2ccccc2)O3)c1 (configuration not stated),x,x,x,12*,x,x,8.6*,0,
CCN(CC)CCNc1ncnc2c1sc1nc(N3CCCC3)c3c(c12)CC(C)(C)OC3,5,8,8,10*,-4,20,13*,-1,
SMILES,SUMO HTRF inh,GSTO1 inh,Apaf-1 inh,Rin1-Abl PPI inh,PAD4 inh,UBC13 polyUb,Rin1-Abl confirm,GFP quench,others
COc1ccc(-n2c(Cn3c(=O)sc4ccccc43)nnc2SCC(=O)N2CCOCC2)cc1,9,-2,-3,6.5*,-1,1,6,0,
CC(=O)OC[C@H]1O[C@@H](O[C@H]2C[C@]3(C)C(C[C@@H](O)C4C([C@]5(C)CC[C@@H](C(C)(C)O)O5)CC[C@]43C)[C@@]3(C)CC[C@H](O)C(C)(C)C23)[C@H](O[C@@H]2O[C@@H](C)[C@H](O)[C@@H](O)[C@H]2O)[C@@H](O)[C@@H]1O (some centres not stated),x,x,5,1,1,14,x,x,
Cc1c(C(=O)NCc2ccc([N+](=O)[O-])cc2)sc(=O)n1Cc1ccc2c(c1)OCO2,x,x,x,0,x,x,x,x,
Cc1[nH]n(-c2ccccc2)c(=O)c1C(=O)c1ccc([N+](=O)[O-])cc1,9,-7,15,-2,-19,-7,x,x,
Cc1sc2ncn(CC(=O)NCC(=O)N3CCN(c4ccccc4F)CC3)c(=O)c2c1C,11,2,-4,26*,7,2,0,-6,
O=C(CC1SCCNC1=O)Nc1cccc(C(F)(F)F)c1 (configuration not stated),0,-1,-1,7.8*,-1,2,4,0,
Clc1cccc(-c2cccc3nccn23)c1Cl,x,x,x,0,x,x,x,x,
CN(C)CCNc1ncnc2c1sc1nc(N3CCCC3)c3c(c12)CC(C)(C)OC3,29,-5,18,7.2*,2,24,10*,-1,
Cn1c(=O)c2c(nc(N3CCC(C(N)=O)CC3)n2CCSc2nc3ccccc3s2)n(C)c1=O,x,8,0,9.7*,-1,2,7.0*,0,
Cc1ccc(S(=O)(=O)N2CCCCC2)cc1NC(=O)C1COc2ccccc2O1 (configuration not stated),x,x,x,1,x,x,x,x,
CN(C)c1ccc(CNC(=O)C2(C)Cc3c(-c4cccc(C(N)=O)c4)ccnc3O2)cc1 (configuration not stated),x,x,x,16*,x,x,8.3*,2,
Cc1ccc(S(=O)(=O)N2CCCCC2C)cc1[N+](=O)[O-] (configuration not stated),15,0,2,0,0,-7,x,x,
CCn1ccc(C(=O)N2CCN(c3ncccn3)CC2)n1,13,4,-4,7.3*,2,-6,6.3*,-1,
CCOC(=O)c1[nH]c(=O)[nH]c1CSCCO,12,-1,-8,8.1*,2,-6,12*,0,
CN1CCN(c2ccc(CNC(=O)C3Cc4c(-c5cccc(F)c5)ccnc4O3)cc2)CC1 (configuration not stated),x,x,x,6.5*,x,x,5,1,
Cc1cccc(N(C(=O)c2snc(C(N)=O)c2N)C(C)C(=O)NCC2CCCO2)c1 (configuration not stated),-6,-1,1,2,1,12,x,x,
